Experimental data gathered from unrelated publications.
Lines come from different studies, so protocols differ.
Target: Testis-specific serine/threonine-protein kinase 3 (TSSK3, Homo sapiens, UniProt Q96PN8)
Sequence (Q96PN8 1-268, as in one of the studies): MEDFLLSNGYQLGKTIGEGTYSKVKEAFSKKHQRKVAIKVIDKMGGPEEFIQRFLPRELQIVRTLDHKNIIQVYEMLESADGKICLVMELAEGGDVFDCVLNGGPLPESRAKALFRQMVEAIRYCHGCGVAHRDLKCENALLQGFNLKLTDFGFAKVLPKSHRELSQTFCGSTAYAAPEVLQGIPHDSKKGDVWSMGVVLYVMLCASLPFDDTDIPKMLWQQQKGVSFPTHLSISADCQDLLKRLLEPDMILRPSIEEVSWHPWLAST

| Structure (SMILES) | effect on | technique | tested at | remaining binding [%] |
| --- | --- | --- | --- | --- |
| F[C@@H]1CCN(c2nccc(-c3cnn4ncccc34)n2)C1 | binding | – | 1 µM | 100 |
| Cc1c(NC(=O)c2cc(C(N)=O)nc3cc(F)ccc23)c(C(F)(F)F)nn1Cc1ccc(C(C)(C)C)cc1 | cell-free assay | competition with immobilised ligand | 1 µM | 100 |
| CN(C)c1ncc(F)c(-c2cnn3ncccc23)n1 | binding | – | 1 µM | 99 |
| CNC(=O)[C@@H]1CC[C@@H](n2c(-c3ccc4cnccc4c3)nc3ccc(C(=O)NCc4cccc(C(N)=O)c4)cc32)C1 | binding | competition with immobilised ligand | 1 µM | 100 |
| O=C(c1ccc(Nc2ncc(Cl)c(-c3ccc(Cl)s3)n2)cc1)N1CCC(N2CCCC2)CC1 | binding | competition with immobilised ligand | 1 µM | 100 |
| C[C@@]1(Cc2ccc(C#N)cc2)C(=O)N(c2cc(Cl)cc(Cl)c2)c2ncc(C(=O)NC3(c4nc(C5CCC5)no4)CC3)n21 | cell-free assay | competition with immobilised ligand | 1 µM | 100 |
| O=C(NCCCN1CCOCC1)c1ccc(Nc2nccc(-c3cc4ccccc4s3)n2)cc1 | binding | competition with immobilised ligand | 1 µM | 79 |
| N[C@H]1CCN(c2nccc(-c3cnn4ncccc34)n2)C1 | binding | – | 1 µM | 88 |
| COc1cnc(Nc2cccc(S(N)(=O)=O)c2)nc1N1CCN(c2ccccc2)CC1 | binding | competition with immobilised ligand | 1 µM | 97 |
| c1cnn2ncc(-c3ccnc(N4CCC45COC5)n3)c2c1 | binding | – | 1 µM | 98 |
| O=C(Nc1c[nH]nc1C(=O)NC1CCNCC1)c1cc(F)cc(F)c1 | binding | competition with immobilised ligand | 1 µM | 100 |
| CCCCN(CCCC)C(=O)CN1C[C@H](c2cc(OC)c3c(c2)OCO3)[C@@H](C(=O)O)[C@@H]1CC(C)(C)CCC | cell-free assay | competition with immobilised ligand | 1 µM | 100 |
| C[C@@H](c1ccc(-n2cnc3c(N)ncnc32)cc1)N1CCc2nn(C)c(Cc3ccccc3)c2C1=O | binding | competition with immobilised ligand | 0.1 µM | 70 |
| FC(F)(F)Oc1cccc(-c2cnc3ccc(-c4ccncc4)nn23)c1 | binding | competition with immobilised ligand | 5 µM | 91 |
| CN(c1nccc(-c2cnn3ncccc23)n1)C1CC1 | binding | – | 1 µM | 99 |
| CN([C@@H]1CCc2c(CC(=O)O)c3cc(S(C)(=O)=O)ccc3n2C1)S(=O)(=O)c1ccc(F)cc1 | cell-free assay | competition with immobilised ligand | 1 µM | 100 |
| O=C(NCCCN1CCOCC1)c1ccc(Nc2ncc(Cl)c(-c3ccc(Cl)s3)n2)cc1 | binding | competition with immobilised ligand | 1 µM | 100 |
| CC1=C(C#N)[C@@H](c2ccc3[nH]nc(C)c3c2)C(C#N)=C(c2ccc(Cl)cc2)N1 | cell-free assay | competition with immobilised ligand | 1 µM | 100 |
| C[C@H]1CCN(c2nccc(-c3cnn4ncccc34)n2)C1 | binding | – | 1 µM | 92 |
| O=C(Nc1cnc(Oc2ccc(F)cc2)nc1)N1CCc2ncccc2[C@@H]1c1ccc(F)cc1 | cell-free assay | competition with immobilised ligand | 1 µM | 86 |
| C=CC(=O)N1CCC(C(=O)NCC(=O)N2CCN(c3nc(-c4cnc(N)nc4C(F)F)nc(N4CCOCC4)n3)CC2)CC1 | binding | competition with immobilised ligand | 1 µM | 100 |
